Here are results for four compounds from ChEMBL document CHEMBL1139317, “Design, synthesis and biological evaluation of novel bicyclo[1.1.1]pentane-based omega-acidic amino acids as glutamate receptors ligands” (Bioorg Med Chem, 2009).

The species named for one assay is Rattus norvegicus. The experiment in a line: Agonist activity at NMDA receptor in rat cortical membranes up to 1 mM by [3H]MK801 binding assay. Type of assay: cell membranes. The essentials: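 [3H]MK801 binding to rat cortical membranes; agonist action read as potentiation of [3H]MK801 binding relative to basal, with glutamate/glycine as reference stimulants of binding.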

The nature of assay [1]: Displacement of [3H]AMPA from AMPA receptor in rat brain membranes. Type of assay: cell membranes. For orientation: Displacement assays read how much labelled ligand stays bound in the presence of the test substance.
The target of assay [2] is Metabotropic glutamate receptor 5 (Homo sapiens, UniProt P41594). The experiment in a line: Displacement of [3H]Quisqualate from human mGluR5 receptor expressed in BHK cells. Type of assay: cell-based.
The target of assay [3] is T1, Glutamate NMDA receptor (Rattus norvegicus) (UniProt P35439+Q00959+Q00960+Q00961+Q62645+Q8VHN2+Q9R1M7). Description: Antagonist activity at NMDA receptor in rat cortical membranes assessed as inhibition of [3H]MK801 binding in presence of glutamate and glycine. Type of assay: cell membranes.
Assay [4] concerns the target Metabotropic glutamate receptor 4 (Homo sapiens, UniProt Q14833). The experiment in a line: Displacement of [3H]L-AP4 from human mGluR4 receptor expressed in BHK cells.
Assay [5] is described as follows: Displacement of [3H]kainic acid from kainate receptor in rat brain membranes. In kind it is cell membranes.
The target of assay [6] is T1, Glutamate NMDA receptor (Rattus norvegicus). The conditions noted are these: Brain, Brain membranes.
The target of assay [7] is Metabotropic glutamate receptor 1 (Homo sapiens, UniProt Q13255). Description: Displacement of [3H]Quisqualate from human mGluR1A receptor expressed in BHK cells. In kind it is cell-based.
In assay [8] the target is Metabotropic glutamate receptor 2 (Homo sapiens, UniProt Q14416). Description: Displacement of [3H]LY341495 from human mGluR2 receptor expressed in BHK cells.

Calls of active or inactive are those of the source. The rule behind the calls is not given here. Some results are limits rather than exact numbers.

Chain of Metabotropic glutamate receptor 1 (Q13255 whole entry): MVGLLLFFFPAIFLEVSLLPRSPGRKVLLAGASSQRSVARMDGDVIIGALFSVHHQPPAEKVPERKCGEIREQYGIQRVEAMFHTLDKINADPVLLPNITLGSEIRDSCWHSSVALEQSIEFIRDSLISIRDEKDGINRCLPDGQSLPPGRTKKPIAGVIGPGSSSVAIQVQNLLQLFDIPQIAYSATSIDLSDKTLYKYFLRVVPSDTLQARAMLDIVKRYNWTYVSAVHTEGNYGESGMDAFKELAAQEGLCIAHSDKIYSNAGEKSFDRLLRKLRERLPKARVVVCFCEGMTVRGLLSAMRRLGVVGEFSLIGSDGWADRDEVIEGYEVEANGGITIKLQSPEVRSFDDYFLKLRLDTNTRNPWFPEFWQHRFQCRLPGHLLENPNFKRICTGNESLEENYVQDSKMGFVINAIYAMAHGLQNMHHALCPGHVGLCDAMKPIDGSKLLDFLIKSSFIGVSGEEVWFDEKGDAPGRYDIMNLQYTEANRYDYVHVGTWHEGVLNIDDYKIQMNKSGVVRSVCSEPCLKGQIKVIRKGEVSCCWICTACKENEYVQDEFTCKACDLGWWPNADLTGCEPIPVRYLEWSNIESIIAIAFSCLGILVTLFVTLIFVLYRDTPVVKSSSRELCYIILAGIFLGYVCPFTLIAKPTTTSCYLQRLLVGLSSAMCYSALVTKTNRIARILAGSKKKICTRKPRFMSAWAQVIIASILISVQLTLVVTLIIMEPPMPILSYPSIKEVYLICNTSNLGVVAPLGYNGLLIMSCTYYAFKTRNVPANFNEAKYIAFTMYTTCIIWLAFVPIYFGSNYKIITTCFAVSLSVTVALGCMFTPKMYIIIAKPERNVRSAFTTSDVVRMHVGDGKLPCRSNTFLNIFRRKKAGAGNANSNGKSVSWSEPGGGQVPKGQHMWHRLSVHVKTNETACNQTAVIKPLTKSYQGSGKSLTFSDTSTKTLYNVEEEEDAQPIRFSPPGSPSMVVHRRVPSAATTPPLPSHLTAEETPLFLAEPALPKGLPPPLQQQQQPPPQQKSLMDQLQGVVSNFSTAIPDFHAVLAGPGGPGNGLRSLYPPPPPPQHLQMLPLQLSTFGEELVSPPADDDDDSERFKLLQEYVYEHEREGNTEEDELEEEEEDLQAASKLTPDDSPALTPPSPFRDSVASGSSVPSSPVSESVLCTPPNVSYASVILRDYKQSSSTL
Chain of Metabotropic glutamate receptor 4 (Q14833 whole entry): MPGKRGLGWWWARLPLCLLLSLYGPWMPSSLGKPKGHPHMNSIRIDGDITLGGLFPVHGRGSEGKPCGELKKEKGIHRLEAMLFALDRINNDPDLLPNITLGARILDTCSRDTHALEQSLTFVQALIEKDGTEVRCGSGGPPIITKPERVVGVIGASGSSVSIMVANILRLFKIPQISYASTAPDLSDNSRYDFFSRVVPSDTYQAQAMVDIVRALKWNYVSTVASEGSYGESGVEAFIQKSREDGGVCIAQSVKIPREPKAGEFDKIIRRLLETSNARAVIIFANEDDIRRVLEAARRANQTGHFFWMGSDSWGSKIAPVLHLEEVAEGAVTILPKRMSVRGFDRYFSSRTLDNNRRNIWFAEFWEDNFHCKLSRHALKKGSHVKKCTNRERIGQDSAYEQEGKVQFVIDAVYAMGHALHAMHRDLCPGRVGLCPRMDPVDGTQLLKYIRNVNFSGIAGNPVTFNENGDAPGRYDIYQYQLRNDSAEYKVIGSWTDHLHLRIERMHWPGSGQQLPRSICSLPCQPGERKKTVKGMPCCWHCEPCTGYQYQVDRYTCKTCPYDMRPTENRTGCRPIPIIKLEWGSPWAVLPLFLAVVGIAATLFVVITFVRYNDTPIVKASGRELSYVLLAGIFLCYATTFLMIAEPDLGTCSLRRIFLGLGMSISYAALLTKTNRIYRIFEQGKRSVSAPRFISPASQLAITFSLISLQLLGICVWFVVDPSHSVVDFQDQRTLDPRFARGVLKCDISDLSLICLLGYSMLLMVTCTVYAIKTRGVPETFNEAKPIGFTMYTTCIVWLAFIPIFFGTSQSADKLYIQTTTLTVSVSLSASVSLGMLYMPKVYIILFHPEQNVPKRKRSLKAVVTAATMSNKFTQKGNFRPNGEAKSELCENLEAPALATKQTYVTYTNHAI
Chain of Metabotropic glutamate receptor 2 (Q14416 whole entry): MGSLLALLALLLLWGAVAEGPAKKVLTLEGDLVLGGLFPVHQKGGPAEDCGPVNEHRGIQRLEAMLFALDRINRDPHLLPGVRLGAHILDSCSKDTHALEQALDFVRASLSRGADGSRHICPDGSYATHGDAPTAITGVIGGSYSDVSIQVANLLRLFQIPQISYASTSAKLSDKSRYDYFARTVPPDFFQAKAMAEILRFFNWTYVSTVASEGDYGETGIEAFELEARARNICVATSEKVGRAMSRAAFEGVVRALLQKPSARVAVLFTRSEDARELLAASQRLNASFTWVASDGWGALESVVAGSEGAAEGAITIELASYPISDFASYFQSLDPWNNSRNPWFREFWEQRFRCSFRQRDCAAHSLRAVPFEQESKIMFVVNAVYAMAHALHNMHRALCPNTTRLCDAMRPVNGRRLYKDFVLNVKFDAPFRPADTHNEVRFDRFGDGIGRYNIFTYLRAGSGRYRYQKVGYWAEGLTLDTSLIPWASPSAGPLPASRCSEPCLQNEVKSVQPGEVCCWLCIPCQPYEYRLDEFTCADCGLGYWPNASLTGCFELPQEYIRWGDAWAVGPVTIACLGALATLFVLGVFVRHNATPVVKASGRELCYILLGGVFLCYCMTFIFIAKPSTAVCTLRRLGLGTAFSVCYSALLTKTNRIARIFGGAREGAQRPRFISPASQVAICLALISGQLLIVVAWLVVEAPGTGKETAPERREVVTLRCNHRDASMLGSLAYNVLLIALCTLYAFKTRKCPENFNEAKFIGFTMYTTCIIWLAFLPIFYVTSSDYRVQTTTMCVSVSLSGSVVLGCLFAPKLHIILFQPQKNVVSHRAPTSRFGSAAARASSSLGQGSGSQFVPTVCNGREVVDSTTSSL
Chain of Metabotropic glutamate receptor 5 (P41594 whole entry): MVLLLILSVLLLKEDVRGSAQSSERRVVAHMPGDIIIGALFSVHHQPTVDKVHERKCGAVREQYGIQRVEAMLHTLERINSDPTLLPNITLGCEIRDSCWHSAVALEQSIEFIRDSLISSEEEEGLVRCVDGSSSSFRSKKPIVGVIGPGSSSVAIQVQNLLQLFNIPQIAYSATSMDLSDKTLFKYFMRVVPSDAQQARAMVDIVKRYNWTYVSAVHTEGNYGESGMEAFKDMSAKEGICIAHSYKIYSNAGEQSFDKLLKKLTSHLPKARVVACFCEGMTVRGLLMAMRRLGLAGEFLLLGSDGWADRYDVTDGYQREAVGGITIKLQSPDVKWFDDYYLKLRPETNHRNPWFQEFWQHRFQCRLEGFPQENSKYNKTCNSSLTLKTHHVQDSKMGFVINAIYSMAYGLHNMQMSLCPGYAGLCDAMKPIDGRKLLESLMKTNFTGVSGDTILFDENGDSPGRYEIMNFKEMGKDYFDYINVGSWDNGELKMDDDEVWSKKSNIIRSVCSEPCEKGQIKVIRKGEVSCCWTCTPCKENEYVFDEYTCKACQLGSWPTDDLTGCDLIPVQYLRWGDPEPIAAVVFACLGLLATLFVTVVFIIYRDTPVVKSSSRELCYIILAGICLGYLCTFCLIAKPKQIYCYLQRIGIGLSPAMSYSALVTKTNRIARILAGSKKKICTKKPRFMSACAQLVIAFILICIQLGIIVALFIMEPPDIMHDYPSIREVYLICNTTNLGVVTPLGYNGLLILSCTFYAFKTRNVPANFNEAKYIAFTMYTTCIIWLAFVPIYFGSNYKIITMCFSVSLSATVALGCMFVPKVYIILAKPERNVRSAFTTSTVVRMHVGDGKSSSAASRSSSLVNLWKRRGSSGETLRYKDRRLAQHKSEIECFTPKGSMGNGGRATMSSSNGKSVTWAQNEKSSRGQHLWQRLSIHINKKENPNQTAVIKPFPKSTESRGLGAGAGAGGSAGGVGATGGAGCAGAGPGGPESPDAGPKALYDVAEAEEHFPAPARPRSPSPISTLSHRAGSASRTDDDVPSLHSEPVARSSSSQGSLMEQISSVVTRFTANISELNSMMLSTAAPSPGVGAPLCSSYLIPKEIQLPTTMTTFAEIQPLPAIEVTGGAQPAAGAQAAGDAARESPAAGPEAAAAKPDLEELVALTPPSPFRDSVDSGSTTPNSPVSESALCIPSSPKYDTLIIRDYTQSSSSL

For the compound `N[C@@H](CC12CC(C(=O)O)(C1)C2)C(=O)O`, the result (in the assay filed under Rattus norvegicus; in [3]) was inactive. The inhibitory constant (Ki) (in general, a dissociation constant, usually derived from enzyme kinetics or from competition with a known ligand) was more than 300 µM in assay [1]; more than 300 µM in [2]; more than 1000 µM in [4]; more than 300 µM in [5]; more than 300 µM at Glutamate NMDA receptor; more than 1000 µM in assay [7]. Besides, in assay [8], the inhibitory constant (Ki) is more than 1000 µM. In assay [6], the logKi is 2.48.

On to `N[C@@H](CCP(=O)(O)O)C(=O)O`, for which the Ki in assay [1] was more than 1000 µM; in assay [2], more than 1000 µM; in assay [4], 0.16 µM; in [5], more than 1000 µM; on Glutamate NMDA receptor, more than 300 µM; in assay [7] it was more than 1000 µM. Moreover, in assay [8], the inhibition constant Ki was more than 1000 µM.

Consider `N[C@H](CC12CC(C(=O)O)(C1)C2)C(=O)O`, for which the result (in the assay listed under Rattus norvegicus; in assay [3]) was inactive. The inhibitory constant (Ki) in [1] was more than 300 µM; in [2], 336 µM; in assay [4], more than 1000 µM; in assay [5] it was more than 300 µM; on Glutamate NMDA receptor, 29 µM; in assay [7] it was 210 µM. In assay [8], this compound registered an inhibition constant Ki of more than 1000 µM. The compound also had a logKi in assay [6] of 1.46.

For the compound `O=C(O)[C@H]1CN(CCCP(=O)(O)O)CCN1`, the Activity in [3] is 103 nM.
